SMILES strings stand for the structures.

Test [1] concerns the target Serine/threonine-protein kinase PAK 6 (Homo sapiens) (UniProt Q9NQU5). Nature of the test: Inhibition of PAK6 assessed as residual activity at 0.1 uM by Cherenkov counting relative to control in presence of 20 uM ATP. Summed up: (§1)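 Single-concentration selectivity screen at 0.1 μM against a panel of 76 protein kinases. Each kinase was run at an ATP level approximating its Km for ATP. Output is mean residual activity as % of the control assay without compound, n = 3 ± SD.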

The target in test [2] is Protein kinase C alpha type (Homo sapiens) (UniProt P17252). Nature of the test: Inhibition of PKCalpha assessed as residual activity at 0.1 uM by Cherenkov counting relative to control in presence of 20 uM ATP. The essentials:
(§2)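 Single-concentration screen at 0.1 μM in a 76-kinase panel. ATP for each kinase was set near its Km for ATP. Residual activity is given as a percentage of control assays without compound, mean of n = 3 ± SD.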

For test [3], the target named is Ribosomal protein S6 kinase alpha-1 (Homo sapiens) (UniProt Q15418). Nature of the test: Inhibition of RSK1 assessed as residual activity at 0.1 uM by Cherenkov counting relative to control. The essentials: as §2
Test [4] addresses Serine/threonine-protein kinase pim-1 (Homo sapiens) (UniProt P11309). Put plainly: Inhibition of PIM1 assessed as residual activity at 0.1 uM by Cherenkov counting relative to control in presence of 20 uM ATP. The essentials: as §1
The target in test [5] is Ribosomal protein S6 kinase alpha-5 (Homo sapiens) (UniProt O75582). Nature of the test: Inhibition of MSK1 assessed as residual activity at 0.1 uM by Cherenkov counting relative to control in presence of 20 uM ATP. The essentials:
as §1

Test [6] has as its target SRSF protein kinase 1 (Homo sapiens) (UniProt Q96SB4). Put plainly: Inhibition of SRPK1 assessed as residual activity at 0.1 uM by Cherenkov counting relative to control in presence of 50 uM ATP. Summed up: as §2
In test [7] the target is Serine/threonine-protein kinase PLK1 (Homo sapiens) (UniProt P53350). Put plainly: Inhibition of PLK1 assessed as residual activity at 10 uM by Cherenkov counting relative to control in presence of 5 uM ATP. The essentials: (§3)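 Single-concentration profiling at 10 μM in a 78-kinase panel. Kinase activity is expressed as a percentage of control assays run without compound.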
Serine/threonine-protein kinase PLK1 (Homo sapiens), sequence (P53350 whole entry): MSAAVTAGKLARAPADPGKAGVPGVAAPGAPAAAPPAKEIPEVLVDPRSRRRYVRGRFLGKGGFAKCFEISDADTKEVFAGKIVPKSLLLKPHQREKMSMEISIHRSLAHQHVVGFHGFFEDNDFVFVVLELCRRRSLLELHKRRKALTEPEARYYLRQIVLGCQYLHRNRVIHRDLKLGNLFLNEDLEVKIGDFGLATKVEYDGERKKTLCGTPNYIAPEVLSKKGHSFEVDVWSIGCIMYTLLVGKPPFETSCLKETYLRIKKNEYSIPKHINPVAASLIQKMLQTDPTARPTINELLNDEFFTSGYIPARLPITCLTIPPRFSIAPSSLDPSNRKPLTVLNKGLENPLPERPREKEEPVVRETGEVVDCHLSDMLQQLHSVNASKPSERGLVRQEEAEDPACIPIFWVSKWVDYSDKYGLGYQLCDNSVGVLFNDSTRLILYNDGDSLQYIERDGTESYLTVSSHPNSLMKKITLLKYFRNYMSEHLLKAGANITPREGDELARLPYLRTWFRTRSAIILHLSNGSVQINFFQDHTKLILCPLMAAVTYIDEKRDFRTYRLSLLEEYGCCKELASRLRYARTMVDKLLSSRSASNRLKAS

Test [8] concerns the target T1, Serine/threonine-protein kinase Sgk1 (Homo sapiens) (UniProt O00141).
T1 sequence (whole entry): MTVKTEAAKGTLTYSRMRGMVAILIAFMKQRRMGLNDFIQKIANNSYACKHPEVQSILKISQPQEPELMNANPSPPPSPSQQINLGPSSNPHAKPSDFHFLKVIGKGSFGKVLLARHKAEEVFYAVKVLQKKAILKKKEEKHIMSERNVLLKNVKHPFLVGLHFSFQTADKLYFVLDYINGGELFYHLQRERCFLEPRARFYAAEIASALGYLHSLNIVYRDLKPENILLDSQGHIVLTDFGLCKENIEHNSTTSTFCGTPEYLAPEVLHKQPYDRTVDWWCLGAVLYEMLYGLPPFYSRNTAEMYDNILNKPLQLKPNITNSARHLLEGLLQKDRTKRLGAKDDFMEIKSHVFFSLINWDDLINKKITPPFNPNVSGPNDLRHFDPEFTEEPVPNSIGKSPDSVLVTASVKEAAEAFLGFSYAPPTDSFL
Nature of the test: Inhibition of SGK1 assessed as residual activity at 10 uM by Cherenkov counting relative to control in presence of 20 uM ATP. The essentials:
as §3

In test [9] the target is Serine/threonine-protein kinase pim-1 (Homo sapiens) (UniProt P11309). Put plainly: Inhibition of PIM1 assessed as residual activity at 10 uM by Cherenkov counting relative to control in presence of 20 uM ATP.
Serine/threonine-protein kinase pim-1 (Homo sapiens), sequence (P11309 whole entry, looked up): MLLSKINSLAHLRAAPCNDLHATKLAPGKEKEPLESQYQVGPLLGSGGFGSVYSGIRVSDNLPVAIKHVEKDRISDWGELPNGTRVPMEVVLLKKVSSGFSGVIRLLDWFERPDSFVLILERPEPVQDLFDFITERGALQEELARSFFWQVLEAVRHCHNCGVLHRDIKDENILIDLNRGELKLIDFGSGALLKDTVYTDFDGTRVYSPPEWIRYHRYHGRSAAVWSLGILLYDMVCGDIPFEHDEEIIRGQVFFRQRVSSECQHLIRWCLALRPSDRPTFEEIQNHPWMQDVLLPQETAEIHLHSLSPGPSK
Test [10] has as its target MAP/microtubule affinity-regulating kinase 3 (Homo sapiens) (UniProt P27448). Put plainly: Inhibition of MARK3 assessed as residual activity at 10 uM by Cherenkov counting relative to control in presence of 5 uM ATP.
For test [11], the target named is Casein kinase I isoform delta (Homo sapiens, UniProt P48730). Nature of the test: Inhibition of CK1delta at 10 uM by Cherenkov counting in presence of 20 uM ATP.
Casein kinase I isoform delta, sequence (P48730 whole entry, looked up, canonical isoform): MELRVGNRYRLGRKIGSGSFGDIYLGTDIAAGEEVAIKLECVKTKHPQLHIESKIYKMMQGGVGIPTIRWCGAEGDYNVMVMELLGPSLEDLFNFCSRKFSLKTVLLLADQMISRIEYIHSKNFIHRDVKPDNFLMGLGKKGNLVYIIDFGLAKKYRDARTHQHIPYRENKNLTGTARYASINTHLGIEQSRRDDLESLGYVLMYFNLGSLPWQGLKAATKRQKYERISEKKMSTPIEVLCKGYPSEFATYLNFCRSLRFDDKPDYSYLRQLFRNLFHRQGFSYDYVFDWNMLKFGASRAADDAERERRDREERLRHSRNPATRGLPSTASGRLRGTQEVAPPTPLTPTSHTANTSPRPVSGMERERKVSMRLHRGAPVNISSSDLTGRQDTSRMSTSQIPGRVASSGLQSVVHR
The target in test [12] is Tyrosine-protein kinase Lck (Homo sapiens) (UniProt P06239). Put plainly: Inhibition of Lck assessed as residual activity at 10 uM by Cherenkov counting relative to control in presence of 50 uM ATP.
Tyrosine-protein kinase Lck (Homo sapiens), sequence (P06239 2-509 limits assumed): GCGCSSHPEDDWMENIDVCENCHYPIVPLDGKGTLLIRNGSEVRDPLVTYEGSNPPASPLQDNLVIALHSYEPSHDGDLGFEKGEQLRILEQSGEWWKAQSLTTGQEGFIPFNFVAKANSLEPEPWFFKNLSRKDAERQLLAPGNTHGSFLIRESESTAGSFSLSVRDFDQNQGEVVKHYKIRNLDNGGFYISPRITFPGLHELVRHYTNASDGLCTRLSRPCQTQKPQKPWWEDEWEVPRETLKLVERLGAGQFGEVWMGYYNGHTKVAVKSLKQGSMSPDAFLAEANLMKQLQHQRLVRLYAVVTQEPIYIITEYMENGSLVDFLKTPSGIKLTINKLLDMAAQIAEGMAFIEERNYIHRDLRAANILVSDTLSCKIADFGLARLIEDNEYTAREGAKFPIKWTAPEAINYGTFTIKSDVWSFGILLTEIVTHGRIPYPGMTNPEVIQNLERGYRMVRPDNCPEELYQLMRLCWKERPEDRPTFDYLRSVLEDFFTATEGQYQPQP
The target in test [13] is T2, Inhibitor of nuclear factor kappa-B kinase subunit epsilon (Homo sapiens) (UniProt Q14164).
T2 sequence (whole entry): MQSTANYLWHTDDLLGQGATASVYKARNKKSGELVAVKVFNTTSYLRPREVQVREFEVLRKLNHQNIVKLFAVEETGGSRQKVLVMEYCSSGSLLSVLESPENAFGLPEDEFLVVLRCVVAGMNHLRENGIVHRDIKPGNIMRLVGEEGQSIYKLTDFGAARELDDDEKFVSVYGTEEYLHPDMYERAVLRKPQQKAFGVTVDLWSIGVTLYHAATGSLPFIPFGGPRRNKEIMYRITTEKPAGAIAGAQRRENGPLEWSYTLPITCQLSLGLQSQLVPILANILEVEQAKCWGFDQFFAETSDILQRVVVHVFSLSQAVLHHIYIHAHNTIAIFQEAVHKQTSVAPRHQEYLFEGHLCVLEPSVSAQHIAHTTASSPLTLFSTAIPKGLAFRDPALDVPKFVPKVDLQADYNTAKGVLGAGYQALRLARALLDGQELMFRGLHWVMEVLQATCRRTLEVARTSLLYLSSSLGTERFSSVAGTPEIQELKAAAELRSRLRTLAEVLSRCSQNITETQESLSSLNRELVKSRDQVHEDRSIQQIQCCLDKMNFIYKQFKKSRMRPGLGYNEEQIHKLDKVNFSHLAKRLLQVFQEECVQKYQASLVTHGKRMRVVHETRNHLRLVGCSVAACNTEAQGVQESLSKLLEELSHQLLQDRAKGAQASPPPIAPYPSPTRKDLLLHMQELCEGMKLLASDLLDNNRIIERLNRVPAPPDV
Put plainly: Inhibition of IKKepsilon assessed as residual activity at 10 uM by Cherenkov counting relative to control in presence of 50 uM ATP.

Test [14] addresses Aurora kinase B (Homo sapiens) (UniProt Q96GD4). Put plainly: Inhibition of Aurora B assessed as residual activity at 10 uM by Cherenkov counting relative to control in presence of 20 uM ATP. Summed up:
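Single-point profiling at 10 µM in a panel of 78 protein kinases. Kinase activity is expressed as a percentage relative to control assays without compound.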

Ribosomal protein S6 kinase alpha-5 (Homo sapiens), sequence (O75582 whole entry, looked up): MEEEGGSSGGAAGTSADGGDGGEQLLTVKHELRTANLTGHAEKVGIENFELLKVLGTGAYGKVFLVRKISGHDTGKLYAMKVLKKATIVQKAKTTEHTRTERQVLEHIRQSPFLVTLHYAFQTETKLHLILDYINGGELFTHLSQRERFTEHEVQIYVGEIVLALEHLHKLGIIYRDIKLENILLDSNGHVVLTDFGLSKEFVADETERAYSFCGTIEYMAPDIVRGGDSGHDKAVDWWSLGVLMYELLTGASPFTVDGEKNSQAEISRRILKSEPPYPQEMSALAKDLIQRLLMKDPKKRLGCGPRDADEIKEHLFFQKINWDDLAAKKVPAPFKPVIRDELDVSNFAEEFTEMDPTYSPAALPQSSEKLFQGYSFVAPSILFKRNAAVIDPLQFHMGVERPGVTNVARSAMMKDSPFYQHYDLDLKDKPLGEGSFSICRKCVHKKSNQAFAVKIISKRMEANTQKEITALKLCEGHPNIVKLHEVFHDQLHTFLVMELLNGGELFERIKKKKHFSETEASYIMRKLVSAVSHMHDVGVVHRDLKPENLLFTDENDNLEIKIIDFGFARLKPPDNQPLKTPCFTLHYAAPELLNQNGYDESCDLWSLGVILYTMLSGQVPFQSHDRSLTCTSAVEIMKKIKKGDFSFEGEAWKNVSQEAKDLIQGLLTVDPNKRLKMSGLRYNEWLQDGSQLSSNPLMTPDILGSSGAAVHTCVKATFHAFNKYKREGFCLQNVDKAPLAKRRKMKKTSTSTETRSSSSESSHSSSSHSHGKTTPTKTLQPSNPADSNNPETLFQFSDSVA
MAP/microtubule affinity-regulating kinase 3 (Homo sapiens), sequence (P27448 whole entry, looked up, canonical isoform): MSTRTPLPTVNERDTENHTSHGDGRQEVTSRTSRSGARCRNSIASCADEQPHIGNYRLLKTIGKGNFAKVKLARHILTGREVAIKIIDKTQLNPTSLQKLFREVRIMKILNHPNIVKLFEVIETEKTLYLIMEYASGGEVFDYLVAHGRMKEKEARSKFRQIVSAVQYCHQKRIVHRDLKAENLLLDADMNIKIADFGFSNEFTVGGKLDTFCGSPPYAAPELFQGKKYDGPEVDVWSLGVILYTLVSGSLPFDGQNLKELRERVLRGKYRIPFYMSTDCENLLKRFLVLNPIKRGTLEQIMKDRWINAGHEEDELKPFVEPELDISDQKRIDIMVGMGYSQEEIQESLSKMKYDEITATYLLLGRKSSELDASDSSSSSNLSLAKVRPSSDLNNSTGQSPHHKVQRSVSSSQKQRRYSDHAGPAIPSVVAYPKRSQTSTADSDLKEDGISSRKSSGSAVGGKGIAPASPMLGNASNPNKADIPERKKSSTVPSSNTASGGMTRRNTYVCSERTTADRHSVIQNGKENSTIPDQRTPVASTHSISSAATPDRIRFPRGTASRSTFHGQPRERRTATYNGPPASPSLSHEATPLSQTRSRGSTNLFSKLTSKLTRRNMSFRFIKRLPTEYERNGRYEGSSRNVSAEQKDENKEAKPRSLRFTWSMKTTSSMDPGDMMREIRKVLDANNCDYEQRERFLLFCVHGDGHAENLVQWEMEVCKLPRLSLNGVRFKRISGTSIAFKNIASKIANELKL
Aurora kinase B (Homo sapiens), sequence (Q96GD4 whole entry): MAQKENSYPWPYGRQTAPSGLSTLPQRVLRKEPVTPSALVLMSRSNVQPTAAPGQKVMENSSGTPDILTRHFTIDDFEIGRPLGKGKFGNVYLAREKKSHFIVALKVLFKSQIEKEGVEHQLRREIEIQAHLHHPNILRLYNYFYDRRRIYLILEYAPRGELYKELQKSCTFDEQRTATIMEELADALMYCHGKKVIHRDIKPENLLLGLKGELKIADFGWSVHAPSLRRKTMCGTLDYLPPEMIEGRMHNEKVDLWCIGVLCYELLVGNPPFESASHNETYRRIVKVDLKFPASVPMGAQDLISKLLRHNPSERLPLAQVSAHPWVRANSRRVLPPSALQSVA
Serine/threonine-protein kinase PAK 6 (Homo sapiens), sequence (Q9NQU5 whole entry, looked up): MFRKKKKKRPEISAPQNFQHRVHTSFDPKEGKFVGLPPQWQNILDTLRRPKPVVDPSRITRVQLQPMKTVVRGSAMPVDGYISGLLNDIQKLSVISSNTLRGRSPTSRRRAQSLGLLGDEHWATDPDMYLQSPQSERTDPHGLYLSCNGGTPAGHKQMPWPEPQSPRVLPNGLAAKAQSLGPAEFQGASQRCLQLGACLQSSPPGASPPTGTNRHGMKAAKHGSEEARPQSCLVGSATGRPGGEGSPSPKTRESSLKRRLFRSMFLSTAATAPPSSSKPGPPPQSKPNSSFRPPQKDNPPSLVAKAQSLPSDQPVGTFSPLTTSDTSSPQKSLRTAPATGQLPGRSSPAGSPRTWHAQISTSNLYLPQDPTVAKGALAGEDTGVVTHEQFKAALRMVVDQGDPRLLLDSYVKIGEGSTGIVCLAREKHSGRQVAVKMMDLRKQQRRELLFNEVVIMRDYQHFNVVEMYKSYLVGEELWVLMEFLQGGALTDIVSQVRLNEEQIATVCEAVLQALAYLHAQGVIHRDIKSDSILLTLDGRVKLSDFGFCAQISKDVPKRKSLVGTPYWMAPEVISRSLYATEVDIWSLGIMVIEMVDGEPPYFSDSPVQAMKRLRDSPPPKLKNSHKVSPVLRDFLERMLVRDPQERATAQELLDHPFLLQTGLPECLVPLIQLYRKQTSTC

Consider `COc1ccc(/C=C/C(=O)Nc2cc(-c3[nH]c(SC)nc3-c3ccc(F)cc3)ccn2)c(OC)c1`, for which the Activity in [1] came out at 76%; in [2], 110%; in test [3], 78%; in [4], 98%; in test [5] it was 84%; in test [6], 91%.

What is called inhibition is the drop in the measured response relative to a control, in per cent. Take `CC(C)c1onc(-c2ccc(F)cc2)c1-c1ccncc1`: the Activity in [7] amounted to 104%; in [8], 76%; in test [9] it was 100%; in test [10], 95%; in test [12] it was 42%; in test [13], 81%. Also, the Activity in test [14] came out at 101%. Besides, in [11], the inhibition stood at 90%.

`CC(C)c1noc(-c2ccc(F)cc2)c1-c1ccncc1`: the Activity was found to be 93% in [7]; 91% in test [8]; 89% in test [9]; 92% in test [10]; 64% in [12]; 71% in [13]. Moreover, in [14], the Activity worked out at 22%. The inhibition in test [11] came to 40%.

In the case of `COc1ccc(/C=C/C(=O)Nc2cc(-c3[nH]c([S+](C)[O-])nc3-c3ccc(F)cc3)ccn2)c(OC)c1` (stereo not drawn), the Activity came out at 84% in [1]; 103% in [2]; 80% in test [3]; 109% in test [4]; 97% in test [5]; 97% in [6].

The values above are taken from ChEMBL document CHEMBL1155278, “3,4-Diaryl-isoxazoles and -imidazoles as potent dual inhibitors of p38alpha mitogen activated protein kinase and casein kinase 1delta” (J Med Chem, 2009).
